From ChEMBL document CHEMBL1140227, “Histone deacetylase inhibitors through click chemistry” (J Med Chem, 2008)

How the values were obtained:
Format in all cases: functional
MOLT-4 = assay: Growth inhibition of human MOLT4 cells at 10 uM relative to control; settings: values are per cent of control
How it was run: (§1)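 Single-dose preliminary screen in the NCI human cancer cell line panel, run by the NIH. Percent inhibition of cell line growth was calculated by comparison with untreated samples.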

CCRF-CEM = assay: Growth inhibition of human CCRF-CEM cells at 10 uM relative to control; settings: values are per cent of control; how it was run: as §1
786-0 = assay: Growth inhibition of human 786-0 cells at 10 uM relative to control; settings: values are per cent of control; how it was run: as §1
cells [1] = settings: Homo sapiens, Cancer cell lines
[2] = Growth inhibition of human RPMI8266 cells at 10 uM relative to control; settings: values are per cent of control; how it was run: as §1
SN12C = assay: Growth inhibition of human SN12C cells at 10 uM relative to control; settings: values are per cent of control; how it was run: as §1
NCI-H522 = assay: Growth inhibition of human NCI-H522 cells at 10 uM relative to control; settings: values are per cent of control; how it was run: as §1
OVCAR-3 = assay: Growth inhibition of human OVCAR-3 cells at 10 uM relative to control; settings: values are per cent of control; how it was run: as §1
UACC-257 = assay: Growth inhibition of human UACC257 cells at 10 uM relative to control; settings: values are per cent of control
How it was run: (§2)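 Single-dose NCI human tumour cell line screen, run by the NIH. Percent inhibition of cell line growth was calculated by comparison with untreated samples.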

HOP-62 = assay: Growth inhibition of human HOP62 cells at 10 uM relative to control; settings: values are per cent of control; how it was run: as §1
M14 = assay: Growth inhibition of human M14 cells at 10 uM relative to control; settings: values are per cent of control; how it was run: as §1
SK-MEL-28 = assay: Growth inhibition of human SK-MEL-28 cells at 10 uM relative to control; settings: values are per cent of control; how it was run: as §1
PC-3 = assay: Growth inhibition of human PC3 cells at 10 uM relative to control; settings: values are per cent of control; how it was run: as §1
SK-OV-3 = assay: Growth inhibition of human SKOV3 cells at 10 uM relative to control; settings: values are per cent of control; how it was run: as §1
cells [3] = settings: Homo sapiens, Cancer cell lines; remark: listed apart in the source
UO-31 = assay: Growth inhibition of human UO31 cells at 10 uM relative to control; settings: values are per cent of control; how it was run: as §2
NCI-H23 = assay: Growth inhibition of human NCI-H23 cells at 10 uM relative to control; settings: values are per cent of control; how it was run: as §1
T47D = assay: Growth inhibition of human T47D cells at 10 uM relative to control; settings: values are per cent of control; how it was run: as §2
NCI/ADR-RES = assay: Growth inhibition of human NCI/ADR-RES cells at 10 uM relative to control; settings: values are per cent of control; how it was run: as §1
A549 = assay: Growth inhibition of human A549 cells at 10 uM relative to control; settings: values are per cent of control; how it was run: as §1
HL-60(TB) = assay: Growth inhibition of human HL-60(TB) cells at 10 uM relative to control; settings: read-out: INH
How it was run: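 Single-dose cell line screen run by the NCI (NIH) in its human cancer cell line panel, which includes the leukemia line HL-60(TB). Percent growth inhibition was calculated by comparison with untreated samples.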

MCF7 = assay: Growth inhibition of human MCF7 cells at 10 uM relative to control; settings: values are per cent of control; how it was run: as §1
NCI-H460 = assay: Growth inhibition of human NCI-H460 cells at 10 uM relative to control; settings: values are per cent of control; how it was run: as §1
LOX IMVI = assay: Growth inhibition of human LOXIMVI cells at 10 uM relative to control; settings: values are per cent of control; how it was run: as §1
COLO 205 = assay: Growth inhibition of human COLO205 cells at 10 uM relative to control; settings: values are per cent of control; how it was run: as §1
DU-145 = assay: Growth inhibition of human DU145 cells at 10 uM relative to control; settings: values are per cent of control; how it was run: as §1
CAKI-1 = assay: Growth inhibition of human Caki1 cells at 10 uM relative to control; settings: values are per cent of control; how it was run: as §1
MDA-MB-435 = assay: Growth inhibition of human MDA-MB-435 cells at 10 uM relative to control; settings: values are per cent of control; how it was run: as §1
UACC-62 = assay: Growth inhibition of human UACC62 cells at 10 uM relative to control; settings: values are per cent of control; how it was run: as §2
Melanoma cell = assay: cells; settings: Homo sapiens
U-251 = assay: Growth inhibition of human U251 cells at 10 uM relative to control; settings: values are per cent of control; how it was run: as §2
SNB-75 = assay: Growth inhibition of human SNB75 cells at 10 uM relative to control; settings: values are per cent of control; how it was run: as §2
HCT-116 = assay: Growth inhibition of human HCT116 cells at 10 uM relative to control; settings: values are per cent of control; how it was run: as §1
NCI-H226 = assay: Growth inhibition of human NCI-H226 cells at 10 uM relative to control; settings: values are per cent of control; how it was run: as §1
OVCAR-8 = assay: Growth inhibition of human OVCAR8 cells at 10 uM relative to control; settings: values are per cent of control; how it was run: as §1
SF-295 = assay: Growth inhibition of human SF295 cells at 10 uM relative to control; settings: values are per cent of control; how it was run: as §1
OVCAR-4 = assay: Growth inhibition of human OVCAR4 cells at 10 uM relative to control; settings: values are per cent of control; how it was run: as §1
OVCAR-5 = assay: Growth inhibition of human OVCAR5 cells at 10 uM relative to control; settings: values are per cent of control; how it was run: as §1
A498 = assay: Growth inhibition of human A498 cells at 10 uM relative to control; settings: values are per cent of control; how it was run: as §1
cells [4] = settings: Homo sapiens, Cancer cell lines; remark: listed apart in the source
cells [5] = settings: Homo sapiens, Cancer cell lines; remark: listed apart in the source
HCC 2998 = assay: Growth inhibition of human HCC2998 cells at 10 uM relative to control; settings: values are per cent of control; how it was run: as §1
BT-549 = assay: Growth inhibition of human BT549 cells at 10 uM relative to control; settings: values are per cent of control; how it was run: as §1
SNB-19 = assay: Growth inhibition of human SNB19 cells at 10 uM relative to control; settings: values are per cent of control; how it was run: as §1
HT-29 = assay: Growth inhibition of human HT-29 cells at 10 uM relative to control; settings: values are per cent of control; how it was run: as §1
MDA-MB-231 = assay: Growth inhibition of human MDA-MB-231 cells at 10 uM relative to control; settings: values are per cent of control; how it was run: as §1
EKVX = assay: Growth inhibition of human EKVX cells at 10 uM relative to control; settings: values are per cent of control; how it was run: as §1
ACHN = assay: Growth inhibition of human ACHN cells at 10 uM relative to control; settings: values are per cent of control; how it was run: as §1
SW-620 = assay: Growth inhibition of human SW620 cells at 10 uM relative to control; settings: values are per cent of control; how it was run: as §2
SK-MEL-2 = assay: Growth inhibition of human SK-MEL-2 cells at 10 uM relative to control; settings: values are per cent of control; how it was run: as §1
SF-268 = assay: Growth inhibition of human SF268 cells at 10 uM relative to control; settings: values are per cent of control; how it was run: as §1
Malme-3M = assay: Growth inhibition of human MALME-3M cells at 10 uM relative to control; settings: values are per cent of control; how it was run: as §1
MDA-MB-468 = assay: Growth inhibition of human MDA-MB-468 cells at 10 uM relative to control; settings: values are per cent of control; how it was run: as §1
Leukemia cell = assay: cells; settings: Homo sapiens
HCT-15 = assay: Growth inhibition of human HCT15 cells at 10 uM relative to control; settings: values are per cent of control; how it was run: as §1
cells [6] = settings: Homo sapiens, Cancer cell lines; remark: listed apart in the source
TK-10 = assay: Growth inhibition of human TK10 cells at 10 uM relative to control; settings: values are per cent of control; how it was run: as §2
K562 = assay: Growth inhibition of human K562 cells at 10 uM relative to control; settings: values are per cent of control; how it was run: as §1
SF-539 = assay: Growth inhibition of human SF539 cells at 10 uM relative to control; settings: values are per cent of control; how it was run: as §1
NCI-H322M = assay: Growth inhibition of human NCI-H322M cells at 10 uM relative to control; settings: values are per cent of control; how it was run: as §1
KM12 = assay: Growth inhibition of human KM12 cells at 10 uM relative to control; settings: values are per cent of control; how it was run: as §1
IGROV-1 = assay: Growth inhibition of human IGROV1 cells at 10 uM relative to control; settings: values are per cent of control; how it was run: as §1
HOP-92 = assay: Growth inhibition of human HOP92 cells at 10 uM relative to control; settings: values are per cent of control; how it was run: as §1
SK-MEL-5 = assay: Growth inhibition of human SK-MEL-5 cells at 10 uM relative to control; settings: values are per cent of control; how it was run: as §1

O=C(/C=C/c1cn(CCc2ccccc2)nn1)NO
growth, % of control at 10 µM (MOLT-4): 3.77% | growth, % of control at 10 µM (CCRF-CEM): 7.44% | growth, % of control at 10 µM (786-0): 26.3% | inhibition at 10 µM (cells [1]): 48% | growth, % of control at 10 µM [2]: 1.76% | growth, % of control at 10 µM (SN12C): 64.8% | growth, % of control at 10 µM (NCI-H522): 27.7% | growth, % of control at 10 µM (OVCAR-3): 61.3% | growth, % of control at 10 µM (UACC-257): 19.5% | growth, % of control at 10 µM (HOP-62): 13.3% | growth, % of control at 10 µM (M14): 44.7% | growth, % of control at 10 µM (SK-MEL-28): 42.6% | growth, % of control at 10 µM (PC-3): 37.2% | growth, % of control at 10 µM (SK-OV-3): 57% | growth percent at 10 µM (cells [3]): 40% | growth, % of control at 10 µM (UO-31): 37.4% | growth, % of control at 10 µM (NCI-H23): 68.4% | growth, % of control at 10 µM (T47D): 32.8% | growth, % of control at 10 µM (NCI/ADR-RES): -13.7% | growth, % of control at 10 µM (A549): 54.2% | growth, % of control at 10 µM (HL-60(TB)): -10.7% | growth, % of control at 10 µM (MCF7): 63.7% | growth, % of control at 10 µM (NCI-H460): 62.5% | growth, % of control at 10 µM (LOX IMVI): 44.9% | growth, % of control at 10 µM (COLO 205): 53.9% | growth, % of control at 10 µM (DU-145): 35.5% | growth, % of control at 10 µM (CAKI-1): 52.9% | growth, % of control at 10 µM (MDA-MB-435): 21.9% | growth, % of control at 10 µM (UACC-62): 18.1% | inhibition at 10 µM (Melanoma cell): 33% | growth, % of control at 10 µM (U-251): 40.7% | growth, % of control at 10 µM (SNB-75): 35.1% | growth, % of control at 10 µM (HCT-116): 5.49% | growth, % of control at 10 µM (NCI-H226): 76.5% | growth, % of control at 10 µM (OVCAR-8): 26.5% | growth, % of control at 10 µM (SF-295): 51.8% | growth, % of control at 10 µM (OVCAR-4): 77.5% | growth, % of control at 10 µM (OVCAR-5): 23.5% | growth, % of control at 10 µM (A498): 52.4% | inhibition at 10 µM (cells [4]): 45% | inhibition at 10 µM (cells [5]): 58% | growth, % of control at 10 µM (HCC 2998): 69.2% | growth, % of control at 10 µM (BT-549): 78% | growth, % of control at 10 µM (SNB-19): 90% | growth, % of control at 10 µM (HT-29): 56.9% | growth, % of control at 10 µM (MDA-MB-231): 60.3% | growth, % of control at 10 µM (EKVX): 44.6% | growth, % of control at 10 µM (ACHN): 29.3% | growth, % of control at 10 µM (SW-620): 31.1% | growth, % of control at 10 µM (SK-MEL-2): 45.8% | growth, % of control at 10 µM (SF-268): 57.2% | growth, % of control at 10 µM (Malme-3M): 15.9% | growth, % of control at 10 µM (MDA-MB-468): 56% | inhibition at 10 µM (Leukemia cell): 7% | growth, % of control at 10 µM (HCT-15): 75.8% | growth percent at 10 µM (cells [6]): 46% | growth, % of control at 10 µM (TK-10): 57.7% | growth, % of control at 10 µM (K562): 30.5% | growth, % of control at 10 µM (SF-539): 72.8% | growth, % of control at 10 µM (NCI-H322M): 66% | growth, % of control at 10 µM (KM12): 67.8% | growth, % of control at 10 µM (IGROV-1): 44.6% | growth, % of control at 10 µM (HOP-92): -9.64% | growth, % of control at 10 µM (SK-MEL-5): 35.5%
